Test results reported in ChEMBL document CHEMBL1154735, “A strategy to minimize reactive metabolite formation: discovery of (S)-4-(1-cyclopropyl-2-methoxyethyl)-6-[6-(difluoromethoxy)-2,5-dimethylpyridin-3-ylamino]-5-oxo-4,5-dihydropyrazine-2-carbonitrile as a potent, orally bioavailable corticotropin-releasing factor-1 receptor antagonist” (J Med Chem, 2009).
In brackets after ≈: the same amount, converted by molar mass. Activity calls are given as the source filed them. The rule behind the calls is not given here.

How the values were obtained:
[1] = target: T1, Corticotropin-releasing factor receptor 1 (Rattus norvegicus, UniProt P35353); assay: Displacement of [125I]Tyr-o-CRF from CRF1 receptor in rat frontal cortex homogenate by binding titration assay; type: tissue-based
T1 sequence (P35353 whole entry): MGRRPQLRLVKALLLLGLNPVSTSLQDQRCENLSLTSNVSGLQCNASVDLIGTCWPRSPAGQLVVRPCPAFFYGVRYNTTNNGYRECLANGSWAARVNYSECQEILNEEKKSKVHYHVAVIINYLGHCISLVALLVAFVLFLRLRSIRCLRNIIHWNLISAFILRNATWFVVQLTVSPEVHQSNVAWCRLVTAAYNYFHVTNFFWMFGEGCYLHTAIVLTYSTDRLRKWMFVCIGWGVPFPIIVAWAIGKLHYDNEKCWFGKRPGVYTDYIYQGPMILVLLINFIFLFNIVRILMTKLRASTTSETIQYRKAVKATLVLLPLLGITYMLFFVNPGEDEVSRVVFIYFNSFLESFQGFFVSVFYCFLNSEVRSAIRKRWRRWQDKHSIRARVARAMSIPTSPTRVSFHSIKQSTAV

[2] = Metabolic stability in human liver microsomes assessed as compound remaining at 3 uM after 10 mins by HPLC/UV/MS analysis; type: ADME, Microsome; conditions: read-out: Stability
[3] = Metabolic stability in rat liver microsomes assessed as compound remaining at 3 uM after 10 mins by HPLC/UV/MS analysis; type: ADME, Microsome; conditions: read-out: Stability
Method in brief: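 Pooled human or rat liver microsomes (1 mg/mL protein) with 3 μM compound and 1.3 mM NADPH in 100 mM sodium phosphate pH 7.4 at 37 °C; final 0.015% DMSO, 0.985% acetonitrile; stopped at 0 and 10 min, percent remaining by LC/MS/MS.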

[4] = Clearance in Sprague-Dawley rat at 2 mg/kg, iv after 0.17 to 24 hrs by LC/MS/MS analysis; type: ADME, organism-based; set-up: dose 2 mg/kg, route intravenous; conditions: in vivo
[5] = Volume of distribution at steady state in Sprague-Dawley rat at 2 mg/kg, iv after 0.17 to 24 hrs by LC/MS/MS analysis; type: ADME, organism-based; set-up: dose 2 mg/kg, route intravenous; conditions: in vivo, read-out: Vdss
Method in brief: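 Sprague–Dawley rats (n = 3) dosed 2 mg/kg iv in PEG:ethanol 90:10 (v/v) at 1 mL/kg. Plasma stored at –20 °C and quantified by LC/MS/MS after acetonitrile precipitation with internal standard.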

[6] = Half life in Sprague-Dawley rat at 2 mg/kg, iv by LC/MS/MS analysis; type: ADME, organism-based; set-up: dose 2 mg/kg, route intravenous; conditions: in vivo
[7] = AUC in Sprague-Dawley rat at 10 mg/kg, po dosed as aqueous suspension of 1% polysorbate 80 in 0.5% methylcellulose after 0.25 to 24 hrs by LC/MS/MS analysis; type: ADME, organism-based; set-up: time upper 24 hr, time lower 0.25 hr, dose 10 mg/kg, route oral; conditions: in vivo
[8] = Cmax in Sprague-Dawley rat at 10 mg/kg, po dosed as aqueous suspension of 1% polysorbate 80 in 0.5% methylcellulose after 2 to 4 hrs by LC/MS/MS analysis; type: ADME, organism-based; set-up: dose 10 mg/kg, route oral; conditions: in vivo
[9] = Oral bioavailability in Sprague-Dawley rat at 10 mg/kg dosed as aqueous suspension of 1% polysorbate 80 in 0.5% methylcellulose after 0.25 to 24 hrs by LC/MS/MS analysis; type: ADME, organism-based; conditions: in vivo
[10] = AUC in Sprague-Dawley rat at 10 mg/kg, po dosed as aqueous suspension of Labrafil M 1944CS/DMAC/polysorbate 80, 85:10:5 (v/v) after 0.25 to 24 hrs by LC/MS/MS analysis; type: ADME, organism-based; set-up: time 0.25-24 hr, dose 10 mg/kg, route oral; conditions: plasma
[11] = Cmax in Sprague-Dawley rat at 10 mg/kg, po dosed as aqueous suspension of Labrafil M 1944CS/DMAC/polysorbate 80, 85:10:5 (v/v) after 2 to 4 hrs by LC/MS/MS analysis; type: ADME, organism-based; set-up: dose 10 mg/kg, route oral; conditions: in vivo
[12] = Oral bioavailability in Sprague-Dawley rat at 10 mg/kg dosed as aqueous suspension of Labrafil M 1944CS/DMAC/polysorbate 80, 85:10:5 (v/v) after 0.25 to 24 hrs by LC/MS/MS analysis; type: ADME, organism-based; conditions: in vivo
[13] = Octanol-water partition coefficient, log D at pH 7.4; type: physicochemical
Method in brief: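 Partitioning between octanol and water at pH 7.4.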

[14] = Aqueous solubility at pH 6.5; type: physicochemical
[15] = Aqueous solubility at pH 1; type: physicochemical
[16] = Dissociation constant, pKa by spectrophotometric titration method; type: physicochemical
Method in brief: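 Spectrophotometric titration over pH 2–11 in varying acetonitrile/water mixtures, extrapolated to 0% cosolvent.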

[17] = Fraction unbound in human serum after 3 to 7 hrs by equilibrium dialysis; type: ADME, cell-free
Method in brief: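 Human serum spiked with compound, equilibrium-dialysed against isotonic phosphate buffer for 3 or 7 h (depending on system) at 37 °C; both sides measured by LC/MS/MS, unbound fraction as buffer/serum concentration ratio.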

[18] = Metabolic stability in NADPH-fortified human liver microsomes assessed as parent compound remaining at 10 uM after 30 mins by HPLC/UV/MS analysis; type: ADME, Microsome; conditions: read-out: Stability
Method in brief: (§1)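 Pooled rat or human liver microsomes 1 mg/mL, 10 μM substrate, 100 mM potassium phosphate pH 7.4, 37 °C, started with NADPH-regenerating system (1.3 mM NADP+, 3.3 mM glucose-6-phosphate, 3.3 mM MgCl2, 0.5 U/mL G6PDH); GSH 5 mM in trapping runs. Sampled 0 and 30 min, acetonitrile quench; abundance as UV peak area (330–340 nm) fraction of all drug-related components by HPLC/UV/MS.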

Liver microsomes [19] = assay: Metabolic stability in NADPH-fortified human liver microsomes assessed as pyrazinone oxidation metabolite formation at 10 uM after 30 mins by HPLC/UV/MS analysis; type: ADME, Microsome; conditions: 0.5 h; method in brief: as §1
Liver microsomes [20] = assay: Metabolic stability in NADPH-fortified human liver microsomes assessed as GSH adduct formation at 10 uM after 30 mins by HPLC/UV/MS analysis; type: ADME, Microsome; conditions: 0.5 h; method in brief: as §1
[21] = Metabolic stability in NADPH-fortified rat liver microsomes assessed as parent compound remaining at 10 uM after 30 mins by HPLC/UV/MS analysis; type: ADME, Microsome; conditions: read-out: Stability; method in brief: as §1
Liver microsomes [22] = assay: Metabolic stability in NADPH-fortified rat liver microsomes assessed as pyrazinone oxidation metabolite formation at 10 uM after 30 mins by HPLC/UV/MS analysis; type: ADME, Microsome; conditions: 0.5 h; method in brief: as §1
Liver microsomes [23] = assay: Metabolic stability in NADPH-fortified rat liver microsomes assessed as GSH adduct formation at 10 uM after 30 mins by HPLC/UV/MS analysis; type: ADME, Microsome; conditions: 0.5 h; method in brief: as §1
Rattus norvegicus [24] = assay: Ex vivo receptor occupancy of CRF1 receptor in Sprague-Dawley rat brain parietal assessed as inhibition of [125I]sauvagine binding at 10 mg/kg, po after 90 mins by autoradiography; type: functional; conditions: 1.5 h
Rattus norvegicus [25] = assay: Anxiolytic activity in Sprague-Dawley rat assessed as decrease in exit latency at 10 mg/kg, po after 60 mins by defensive withdrawal test; type: functional, organism-based; set-up: dose 10 mg/kg

| Compound | IC50 [1] [nM] | remaining at 10 min, 3 µM [2] [%] | remaining at 10 min, 3 µM [3] [%] | clearance [4] [mL/min/kg] | Vd [5] [L/kg] | half-life [6] [h] | AUC [7] [µM·h] | Cmax [8] [nM] | bioavailability [9] [%] | AUC [10] [µM·h] | Cmax [11] [nM] | bioavailability [12] [%] | fraction unbound [17] | also measured |
| --- | --- | --- | --- | --- | --- | --- | --- | --- | --- | --- | --- | --- | --- | --- |
| COC[C@H](C1CC1)n1cc(Cl)nc(Nc2cc(C)c(OC)nc2C)c1=O | 1.5 | 48 | 24 | 38 | 19 | 19 | 1.3 | 180 | 11 | 3 | 510 | 26 | 0.021 | logD [13]: 3.9; solubility [14]: 6 µg/mL (≈ 15.8 µM); solubility [15]: 116 µg/mL (≈ 306 µM); pKa [16]: 3.1 |
| COCC(COC)Nc1nc(C)nc2c(-c3ccc(Cl)cc3Cl)c(C)nn12 |  |  |  |  |  |  |  |  |  |  |  |  |  | inhibition in vivo at 10 mg/kg (Rattus norvegicus [24]): 89%; Activity (Rattus norvegicus [25]): Active |
| COC[C@H](C1CC1)n1cc(C#N)nc(Nc2cc(C)c(OC)nc2C)c1=O | 12 | 60 | 51 |  |  |  |  |  |  |  |  |  |  |  |
| COC[C@@H](C)n1cc(Cl)nc(Nc2cc(C)c(OC(F)F)nc2C)c1=O | 1.6 | 87 | 66 |  |  |  |  |  |  |  |  |  |  |  |
| COC[C@@H](C)n1cc(Cl)nc(Nc2cc(C)c(OC)nc2C)c1=O | 14 | 39 | 8 |  |  |  |  |  |  |  |  |  |  |  |

Now from value to compound, other results behind:

| IC50 [1] [nM] | remaining at 10 min, 3 µM [2] [%] | remaining at 10 min, 3 µM [3] [%] | clearance [4] [mL/min/kg] | Vd [5] [L/kg] | half-life [6] [h] | AUC [7] [µM·h] | Cmax [8] [nM] | bioavailability [9] [%] | AUC [10] [µM·h] | Cmax [11] [nM] | bioavailability [12] [%] | fraction unbound [17] | Compound | also measured |
| --- | --- | --- | --- | --- | --- | --- | --- | --- | --- | --- | --- | --- | --- | --- |
| 0.5 | 84 | 46 | 31 | 42 | 16 |  |  |  | 4.7 | 440 | 48 | 0.008 | COC[C@@H](C1CC1)n1cc(Cl)nc(Nc2cc(C)c(OC(F)F)nc2C)c1=O |  |
| 0.82 | 100 | 89 | 36 | 11 | 7.2 | 4.6 | 560 | 38 | 9.9 | 1400 | 82 | 0.016 | Cc1cc(Nc2nc(C#N)cn([C@H](C)C3CC3)c2=O)c(C)nc1OC(F)F | remaining at 0.5 h, 10 µM [18]: 88%; Activity (Liver microsomes [19]): < 1%; Activity (Liver microsomes [20]): 7%; remaining at 0.5 h, 10 µM [21]: 80%; Activity (Liver microsomes [22]): < 1%; Activity (Liver microsomes [23]): 8% |
| 0.24 |  | 69 | 36 | 15 | 9.2 | 7 | 770 | 66 | 9 | 1300 | 86 | 0.008 | COC[C@H](C1CC1)n1cc(Cl)nc(Nc2cc(C)c(OC(F)F)nc2C)c1=O | remaining at 0.5 h, 10 µM [18]: 75%; Activity (Liver microsomes [19]): 1%; Activity (Liver microsomes [20]): 5%; remaining at 0.5 h, 10 µM [21]: 42%; Activity (Liver microsomes [22]): 1%; Activity (Liver microsomes [23]): 3% |
| 0.3 | 100 | 86 |  |  |  |  |  |  |  |  |  |  | Cc1cc(Nc2nc(Cl)cn([C@H](C)C3CC3)c2=O)c(C)nc1OC(F)F |  |
